Bioassay records: PubChem BioAssay, Sanford-Burnham Center for Chemical Genomics
SENP8 block-1 = human SENP8 protease inhibitors, primary screen, biochemical, fluorescence, Nedd8 protein substrate, uHTS | Sentrin-specific protease 8 (Homo sapiens), Q96LD8 | recombinant SENP8 | inhibition, % at 20 µM | 360,000 compounds, 0.64% hits | AID 602440, 2012; in the data active = inhibition mostly above about 40%, no sharp cut-off; inactive = mostly below about 27%
SENP7 block = SENP7 protease inhibitors, primary screen, biochemical, luminescence, uHTS | inhibition, % at 5 µM | recombinant SENP7, Z-RLRGG-aminoluciferin luminescence, 40 min | Sentrin-specific protease 7 (Homo sapiens), Q9BQF6 | 330,000 compounds, 1.5% hits;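 active = inhibition above about 50% at the single test dose, limit read from the data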
SENP6 inh = SENP6 protease inhibitors, primary screen, biochemical, luminescence, uHTS. inhibition, % at 10 µM. 330,000 compounds, 1.8% hits. AID 2599, 2010. Sentrin-specific protease 6 (Homo sapiens), Q9GZR1. Recombinant SENP6 catalytic domain, aminoluciferin luminescence;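 active = inhibition above about 50% at the single tested dose, limit read from the data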
SENP8 block-2 = SENP8 protease inhibitors, primary screen, biochemical, luminescence | Sentrin-specific protease 8 (Homo sapiens), Q96LD8 | purified SENP8, Z-RLRGG-aminoluciferin cleavage | inhibition, % at 10 µM | 330,000 compounds, 1.2% hits | AID 2540, 2010; in the data active = inhibition above about 50%
Apaf-1 inh = inhibitors of human Apaf-1 apoptosome, primary screen, biochemical, DEVD-Rh110 fluorescence, uHTS. Apoptotic protease-activating factor 1 (Homo sapiens), O14727. reconstituted apoptosome caspase-3 activity. inhibition, % at 20 µM. 330,000 compounds, 0.71% hits; active = inhibition of at least 40% at 20 µM
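System – cell-free apoptosome with Apaf-1, procaspase-3 and caspase-9 · Buffer or medium – pH 7.5 Hepes buffer with CHAPS, BSA, DTT · Also added – cytochrome c with DEVD-Rh110 · Times – 30 min compound preincubation, 50 min activation, room temperature · Technique – Rh110 fluorescence intensity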
SENP1 FRET inh = human SENP1 catalytic domain inhibitors, primary screen, biochemical, FRET, uHTS. Sentrin-specific protease 1 (Homo sapiens), Q9P0U3. recombinant SENP1 catalytic domain, CyPet-SUMO1-YPet FRET cleavage. inhibition, % at 10 µM. 360,000 compounds, 0.21% hits;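 active = inhibition at least 30% at 10 µM, raw YFP signal under a set limit, fluorescence ratio 0.5 to 1.5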
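material = recombinant human SENP1 catalytic domain, His6-tagged | quantity = 20 pM enzyme | reagent = 25 nM SUMO1 FRET substrate | compound dosing = 10 µM single point, 0.5% DMSO | timing = 50 min enzyme reaction, room temperature, light-protected | detection = FRET, CFP and YFP emission | control set = no-enzyme low, enzyme-DMSO high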
SENP8 inh conf = human SENP8 protease inhibitors, confirmation, biochemical, Nedd8 protein substrate, single concentration; purified SENP8, Nedd8-AMC/pro-Nedd8 cleavage fluorescence, 30 min; AID 624319, 2012; 1,400 compounds, 15% hits; shares compounds with SENP8 block-1; inhibition, % at 25 µM; in the data active = inhibition mostly above about 39%, no sharp cut-off; inactive = mostly below about 34%
Hits are given with their value; n = inactive; x = no result given. Most compounds without a hit are left out; they make up all but 2.9% or so of the library.

SMILES | SENP8 block-1 | SENP7 block | SENP6 inh | SENP8 block-2 | Apaf-1 inh | SENP1 FRET inh | SENP8 inh conf
Cc1ccc(/C=N/n2nnnc2N)o1 | 42 | n | n | n | n | n | n
Nc1nc(=O)n(C2CCCCO2)cc1Br (stereo unspecified) | n | x | x | x | x | n | x
O=C(CCc1nc2ccccc2[nH]1)N1CCc2ccccc2C1 | 45 | n | n | n | n | n | 54
N/C(=N\OC(=O)c1ccc2c(c1)OCO2)c1ccc([N+](=O)[O-])cc1 | n | n | n | n | n | n | x
O=C1C(c2ccc(F)cc2)N(Cc2ccc3c(c2)OCO3)C(=O)CN1C1CCCCCC1 (stereo unspecified) | n | n | n | n | n | n | x
O=S1(=O)CC(N2CCCCC2)CN1CCc1ccccc1 (stereo unspecified) | n | x | x | x | x | n | x
O=C(N/N=C/c1ccc([N+](=O)[O-])o1)c1cc(-c2cccc(Br)c2)nc2ccccc12 | 41 | n | n | n | n | n | n
C=CCN1C=CC(=CC=C(C#N)C#N)C=C1 | 56 | n | n | n | n | n | n
COc1ccccc1NS(=O)(=O)c1cc(NC(=O)c2cccc(S(=O)(=O)N(C)C)c2)ccc1N1CCOCC1 | 32 | n | n | n | n | n | n
CCc1nc2ccc(C(=O)NC3CCN(Cc4ccccc4)CC3)cn2c1N(CC)Cc1cccc(Br)c1 | n | x | x | x | x | n | x
CCOC(=O)c1sc(N/N=C/c2ccccc2)nc1C | n | n | n | n | n | n | x
Cc1cc(NS(=O)(=O)c2ccc(NC(=O)C(CC(C)C)N3C(=O)c4ccccc4C3=O)cc2)nc(C)n1 (stereo unspecified) | 42.4 | n | n | n | n | n | n
Cc1ccc(NC(=O)CN(C)C(=O)c2ccccc2OCc2c(C)noc2C)cc1 | n | n | n | n | n | n | x
Cn1nccc1C(=O)Nc1ccc(OC(=O)c2ccnn2C)cc1 | n | n | n | n | n | n | x
Cc1nc(C)n(C)c(=O)c1-c1ccccc1 | 40 | n | n | n | n | n | n
O=C(Nc1cc(C(=O)N2CCCC2)ccc1N1CCCC1)c1ccccc1F | n | n | n | n | n | n | x
C=CCOC(=O)c1ccccc1C(=O)OCC1CO1 (stereo unspecified) | n | x | x | x | x | n | x
COc1cccc(S(=O)(=O)N(C)C[C@H]2Oc3ncc(Br)cc3C(=O)N([C@@H](C)CO)C[C@@H]2C)c1 | n | x | x | x | x | n | x
COc1ccc(CSc2nnnn2C)cc1[N+](=O)[O-] | 48.3 | n | n | n | n | n | n
COc1cccc(/C=C/C(=O)c2ccc(NC3=NCCCS3)cc2)c1 | n | n | n | n | n | n | x
Cc1onc(-c2ccccc2)c1C(=O)NCCc1ccc(Cl)cc1 | 51 | n | n | n | n | n | n
O=C(Nc1c(-c2ccccc2)[nH][nH]c1=O)c1cnccn1 | 40.1 | x | x | x | x | n | n
CNC(=O)C[C@@H]1C(=O)N(C2CCCCC2)CC1(C)C | n | x | x | x | x | n | x
Cn1c(=O)c(Nc2ccc(O)cc2)c2c3c(cccc31)C(=O)c1ccccc1-2 | 45.2 | n | n | n | n | n | n
O=C(Nc1nc2ccc([N+](=O)[O-])cc2s1)c1c(F)cccc1F | n | n | n | n | n | n | x
COCCNC(=O)c1cccc(OC2CCN(Cc3ccccc3C)CC2)c1 | n | n | n | n | n | n | x
C/C(=C\C(=O)c1cccnc1)Nc1ccc(O)cc1 | 84 | n | n | n | n | n | n
CC1(C)CC(=O)c2c(O)cc(OCC(=O)Nc3ccc(S(N)(=O)=O)cc3)cc2O1 | 57.2 | n | n | n | n | n | n
